Results as given in ChEMBL document CHEMBL2150936, “Anticancer activity of small amphipathic β²,²-amino acid derivatives” (Eur J Med Chem, 2012).

Experiments:
Ramos [1] = assay: Cytotoxicity against human Ramos cells after 4 hrs by MTT assay; type: functional, cell-based
In short: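 Ramos Burkitt's lymphoma cells, kept in suspension in RPMI 1640 with 10% FBS, were seeded at 4 × 10^5 cells/ml in serum-free RPMI 1640. Compounds in RPMI-1640 were added immediately, then 4 h at 37 °C, 5% CO2. MTT was added for a further 2 h, formazan dissolved in acidic isopropanol (0.04 N HCl), and A590 read. Survival was calculated against untreated medium control; 1% Triton X-100 served as positive control.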

[2] = Hemolytic activity in human RBC assessed as hemoglobin release; type: ADME, cell-based, Erythrocyte
In short: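 Heparinized human blood was washed three times in PBS pre-warmed to 37 °C to remove plasma. Compounds were dissolved in PBS and mixed with the RBCs to a final 1% v/v erythrocytes. Samples were incubated for 1 h at 37 °C with agitation, then centrifuged. Hemoglobin release was read at 405 nm, relative to 0.1% v/v Triton X-100 (positive control) and PBS (negative control).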

MRC5 = assay: Cytotoxicity against human MRC5 cells after 4 hrs by MTT assay; type: cell-based; details: MRC5, 4 h
In short: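 MRC-5 embryonic lung fibroblast monolayers in MEM with 10% FBS were seeded at 1 × 10^5 cells/ml, grown overnight, then medium was replaced with compound solution. Exposure was 4 h at 37 °C, 5% CO2, then MTT for 2 h. Formazan was dissolved in acidic isopropanol (0.04 N HCl) and absorbance read at 590 nm. Background-corrected viability was taken relative to medium-only control, with Triton X-100 as positive control.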

Ramos [3] = assay: Selectivity index, ratio of EC50 for human RBC to IC50 for human Ramos cells; type: functional
In short: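 Ramos IC50 came from a 4 h MTT assay: cells at 4 × 10^5 cells/ml in serum-free RPMI-1640, compounds added at once, 37 °C, 2 h MTT, read at 590 nm. RBC EC50 came from hemoglobin release at 405 nm: 1% v/v washed human erythrocytes in PBS, 1 h at 37 °C, Triton X-100 reference. SI = RBC EC50 / Ramos IC50.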

Ramos [4] = assay: Selectivity index, ratio of EC50 for human MRC5 cells to IC50 for human Ramos cells; type: functional
In short: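 Ramos cells were seeded at 4 × 10^5 cells/ml in serum-free RPMI-1640, and compounds in RPMI-1640 were added at once. MRC-5 fibroblasts were seeded at 1 × 10^5 cells/ml in MEM with 10% FBS, grown overnight, and the medium was then replaced with compound. Both were incubated 4 h at 37 °C, 5% CO2, then given MTT for 2 h. Formazan was dissolved in acidic isopropanol and read at 590 nm. Survival was expressed relative to the untreated medium control. SI = MRC-5 EC50 / Ramos IC50.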

[5] = Homo sapiens, Erythrocyte, read-out: EC50

SMILES	IC50 (Ramos [1])	EC50 [2, 5]	EC50 (MRC5)	Selectivity Index (Ramos [3])	Selectivity Index (Ramos [4])	EC50 ([2]; erythrocyte)
CN(C)CCOC(=O)C(CN)(Cc1ccc2ccccc2c1)Cc1ccc2ccccc2c1	3.1 µM	458 µM	12.7 µM	148	4.1	–
CN(C)CCN1CCN(C(=O)C(CN)(Cc2ccc(C(F)(F)F)cc2)Cc2ccc(C(F)(F)F)cc2)CC1	19 µM	1120 µM	69 µM	58	3.6	–
CN(C)CCOC(=O)C(CN)(Cc1ccc(C(F)(F)F)cc1)Cc1ccc(C(F)(F)F)cc1	2.3 µM	437 µM	8.2 µM	190	3.6	–
CN(C)CCN1CCN(C(=O)C(CN)(Cc2ccc(C(C)(C)C)cc2)Cc2ccc(C(C)(C)C)cc2)CC1	5.2 µM	337 µM	12 µM	65	2.3	–
CN(C)CCOC(=O)C(CN)(Cc1ccc(C(C)(C)C)cc1)Cc1ccc(C(C)(C)C)cc1	31 µM	52 µM	90 µM	1.7	2.9	–
CN(C)CCNC(=O)C(CN)(Cc1ccc(C(C)(C)C)cc1)Cc1ccc(C(C)(C)C)cc1	28 µM	–	49 µM	9.8	1.8	–
N=C(N)NCCCNC(=O)C(CNC(=N)N)(Cc1ccc2ccccc2c1)Cc1ccc2ccccc2c1	79 µM	–	760 µM	–	9.6	ND(Insoluble)
CC(C)(C)c1ccc(CC(CN)(Cc2ccc(C(C)(C)C)cc2)C(=O)NCCCN)cc1	14.4 µM	254 µM	35 µM	17.6	2.4	–
CN1CCN(C(=O)C(CN)(Cc2ccc(C(C)(C)C)cc2)Cc2ccc(C(C)(C)C)cc2)CC1	6.1 µM	349 µM	16.6 µM	57	2.7	–
NCCCNC(=O)C(CN)(Cc1ccc2ccccc2c1)Cc1ccc2ccccc2c1	4.3 µM	447 µM	6.6 µM	104	1.5	–
CN(C)CCNC(=O)C(CN)(Cc1ccc2ccccc2c1)Cc1ccc2ccccc2c1	6.6 µM	217 µM	4.9 µM	33	0.7	–
CN(C)CCN1CCN(C(=O)C(CN)(Cc2ccc3ccccc3c2)Cc2ccc3ccccc3c2)CC1	7.2 µM	409 µM	18.5 µM	57	2.6	–
CN1CCN(C(=O)C(CN)(Cc2ccc3ccccc3c2)Cc2ccc3ccccc3c2)CC1	14 µM	–	41 µM	22	2.9	–
CC(C)(C)c1ccc(CC(CN)(Cc2ccc(C(C)(C)C)cc2)C(=O)NCCN)cc1	10.6 µM	18 µM	6.1 µM	1.7	0.6	–
NCCNC(=O)C(CN)(Cc1ccc(C(F)(F)F)cc1)Cc1ccc(C(F)(F)F)cc1	7.1 µM	–	17.8 µM	60	2.5	–
CN(C)CCNC(=O)C(CN)(Cc1ccc(C(F)(F)F)cc1)Cc1ccc(C(F)(F)F)cc1	11.4 µM	–	47 µM	41	4.1	–
CC(C)(C)c1ccc(CC(CNC(=N)N)(Cc2ccc(C(C)(C)C)cc2)C(=O)NCCCNC(=N)N)cc1	63 µM	–	64 µM	–	1	ND(Insoluble)
N=C(N)NCCC[C@H](NC(=O)C(CN)(Cc1ccc2ccccc2c1)Cc1ccc2ccccc2c1)C(N)=O	107 µM	425 µM	552 µM	4	5.2	–
CC(C)(C)c1ccc(CC(CN)(Cc2ccc(C(C)(C)C)cc2)C(=O)N[C@@H](CCCNC(=N)N)C(N)=O)cc1	136 µM	> 654 µM	158 µM	>4.8	1.2	–
NCCCNC(=O)C(CN)(Cc1ccc(C(F)(F)F)cc1)Cc1ccc(C(F)(F)F)cc1	11 µM	790 µM	30 µM	72	2.8	–
CN1CCN(C(=O)C(CN)(Cc2ccc(C(F)(F)F)cc2)Cc2ccc(C(F)(F)F)cc2)CC1	27 µM	526 µM	182 µM	19.6	6.7	–
N=C(N)NCCC[C@H](NC(=O)C(CN)(Cc1ccc(C(F)(F)F)cc1)Cc1ccc(C(F)(F)F)cc1)C(N)=O	> 254 µM	990 µM	> 634 µM	–	–	–
N=C(N)NCCCNC(=O)C(CNC(=N)N)(Cc1ccc(C(F)(F)F)cc1)Cc1ccc(C(F)(F)F)cc1	78 µM	–	171 µM	–	2.2	ND(Insoluble)
